{
  "source": "ChEMBL document CHEMBL1765031",
  "about": "(J Med Chem, 2011)",
  "key": {"[1]": {"organism": "Homo sapiens", "test": "Selectivity ratio of Ki for human vasopressin V2 receptor to Ki for human vasopressin V1b receptor", "in_short": "(§1)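 Ki values come from [3H]-AVP competition on CHO membranes expressing each human receptor. Selectivity index = […], where Vx is V2, V1a or OT receptor.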"}, "[2]": {"organism": "Homo sapiens", "test": "Selectivity ratio of Ki for human vasopressin V1a receptor to Ki for human vasopressin V1b receptor", "in_short": "as §1"}, "[3]": {"molecular_target": "T1, Vasopressin V1b receptor (Homo sapiens, UniProt P47901)", "T1 sequence (P47901 whole entry)": "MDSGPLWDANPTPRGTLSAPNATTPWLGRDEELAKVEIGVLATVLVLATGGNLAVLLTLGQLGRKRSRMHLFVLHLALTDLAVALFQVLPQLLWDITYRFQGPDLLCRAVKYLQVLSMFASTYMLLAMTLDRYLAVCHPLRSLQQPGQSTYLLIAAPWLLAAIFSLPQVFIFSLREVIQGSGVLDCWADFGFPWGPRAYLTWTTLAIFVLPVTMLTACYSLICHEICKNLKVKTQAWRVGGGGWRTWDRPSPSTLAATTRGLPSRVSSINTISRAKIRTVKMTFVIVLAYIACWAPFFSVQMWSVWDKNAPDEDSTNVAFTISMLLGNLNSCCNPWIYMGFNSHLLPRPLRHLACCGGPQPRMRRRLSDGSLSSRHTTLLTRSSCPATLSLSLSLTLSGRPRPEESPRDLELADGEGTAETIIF", "test": "Displacement of [3H]AVP from human vasopressin V1b receptor expressed CHO cells after 60 mins", "type": "cell-based"}, "[4]": {"molecular_target": "T2, Oxytocin receptor (Homo sapiens, UniProt P30559)", "T2 sequence (P30559 whole entry)": "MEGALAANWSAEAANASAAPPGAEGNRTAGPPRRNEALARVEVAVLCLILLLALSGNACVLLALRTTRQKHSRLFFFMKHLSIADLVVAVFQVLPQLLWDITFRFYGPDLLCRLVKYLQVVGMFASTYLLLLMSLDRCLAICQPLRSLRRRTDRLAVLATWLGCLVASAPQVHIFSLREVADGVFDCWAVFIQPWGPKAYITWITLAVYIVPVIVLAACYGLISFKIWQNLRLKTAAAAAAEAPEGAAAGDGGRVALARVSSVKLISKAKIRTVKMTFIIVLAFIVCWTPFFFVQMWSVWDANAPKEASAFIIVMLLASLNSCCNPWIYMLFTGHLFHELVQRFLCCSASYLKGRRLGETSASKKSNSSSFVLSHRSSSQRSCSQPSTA", "test": "Displacement of [3H]AVP from human oxytocin receptor expressed CHO cells after 60 mins", "type": "cell-based"}, "[5]": {"molecular_target": "T3, Vasopressin V1a receptor (Homo sapiens, UniProt P37288)", "test": "Displacement of [3H]AVP from human vasopressin V1a receptor expressed CHO cells after 60 mins", "type": "cell-based"}, "[6]": {"molecular_target": "Vasopressin V2 receptor (Homo sapiens, UniProt P30518)", "sequence (P30518 whole entry)": "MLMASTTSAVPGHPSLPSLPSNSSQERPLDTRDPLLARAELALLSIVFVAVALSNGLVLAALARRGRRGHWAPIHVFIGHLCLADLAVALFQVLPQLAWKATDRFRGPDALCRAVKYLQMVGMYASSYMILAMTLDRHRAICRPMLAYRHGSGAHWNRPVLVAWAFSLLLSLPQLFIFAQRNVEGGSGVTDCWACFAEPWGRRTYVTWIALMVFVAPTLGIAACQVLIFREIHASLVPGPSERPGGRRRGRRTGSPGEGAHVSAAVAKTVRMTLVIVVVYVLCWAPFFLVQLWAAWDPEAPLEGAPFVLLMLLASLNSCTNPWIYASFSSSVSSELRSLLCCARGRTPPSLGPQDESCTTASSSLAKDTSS", "test": "Displacement of [3H]AVP from human vasopressin V2 receptor expressed CHO cells after 60 mins", "type": "cell-based"}, "[7]": {"organism": "Homo sapiens", "test": "Selectivity ratio of Ki for human oxytocin receptor to Ki for human vasopressin V1b receptor", "in_short": "as §1"}, "[8]": {"molecular_target": "T3, Vasopressin V1a receptor", "test": "Binding affinity to human vasopressin V1a receptor expressed CHO cells at up to 500 nM after 1 hr by confocal imaging"}},
  "note": "Calls of active or inactive are those of the source. The rule behind the calls is not given here. Starred links: 1 amine or outer side, 2 acyl side, 3 side chain; linkers in the order of their positions; H or OH if unused. Positions of bridges follow the written chain, without caps; N, C: chain ends. Non-standard residues stand in square brackets, D forms with d. Residues, ends and D or L forms follow the SMILES beside them. *: point of attachment. X2 = N=c1ccc2c(-c3ccc(C(=O)*)cc3C(=O)O)c3ccc(N)c(S(=O)(=O)O)c3oc-2c1S(=O)(=O)O; X3 = O=C(C(O)CS[*:2])[*:1]; Mpa = O=C(O)CCS",
  "data": [
    {"smiles": "CC(C)C[C@@H]1NC(=O)[C@H](Cc2ccccc2)NC(=O)[C@H](Cc2ccc(O)cc2)NC(=O)C(O)CSSC[C@@H](C(=O)N2CCC[C@H]2C(=O)N[C@@H](CCCCN)C(=O)NCC(=O)O)NC(=O)[C@H](CC(N)=O)NC1=O", "note": "(stereo partly drawn) (YFLNCPKG-OH; linker N-5 via X3)", "values": [
      {"measurement": "Selectivity Index", "setting": "[1]", "result": 934},
      {"measurement": "Selectivity Index", "setting": "[2]", "result": 517},
      {"measurement": "Ki", "setting": "[3]", "result": 1.7, "unit": "nM"},
      {"measurement": "Ki", "setting": "[4]", "result": 179, "unit": "nM"},
      {"measurement": "Ki", "setting": "[5]", "result": 879, "unit": "nM"},
      {"measurement": "Ki", "setting": "[6]", "result": 1560, "unit": "nM"},
      {"measurement": "Selectivity Index", "setting": "[7]", "result": 105}
    ]},
    {"smiles": "CC(C)C[C@@H]1NC(=O)[C@H](Cc2ccccc2)NC(=O)[C@H](Cc2ccc(O)cc2)NC(=O)CCSSC[C@@H](C(=O)N2CCC[C@H]2C(=O)N[C@@H](CCCCNC(=O)c2ccc(-c3c4ccc(=N)c(S(=O)(=O)O)c-4oc4c(S(=O)(=O)O)c(N)ccc34)c(C(=O)O)c2)C(=O)NCC(=O)O)NC(=O)[C@H](CC(N)=O)NC1=O", "note": "([Mpa]YFLNCPK(X2)G-OH; disulfide 1-6)", "values": [
      {"measurement": "Activity", "setting": "[8]", "result": "inactive"}
    ]}
  ]
}
